The source made the active and inactive calls. The rule behind the calls is not given here.
Assays:
Hepatitis C virus [1] = test: Antiviral activity against Hepatitis C virus subtype 2a JFH1 infected in HuH7.5 cells assessed as delay in occurrence of the viral-induced CPE at 500 nM after 3 days by luciferase reporter assay; assay type: functional, organism-based; settings: Hepacivirus hominis
Hepatitis C virus [2] = test: Inhibition of Hepatitis C virus subtype 1b NS3/4A protease
[3] = Inhibition of Hepatitis C virus subtype 3a NS3/4A protease
Hepatitis C virus [4] = test: Antiviral activity against Hepatitis C virus infected in HuH7 cells assessed as cell viability at 10 times EC50 after 2 to 3 weeks by neutral red assay in presence of 1,000 ug/ml G418; assay type: functional, organism-based; settings: Hepacivirus hominis; Huh-7
How it was run: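 Huh7-Luc genotype 1b (con1, clone ET) replicon cells, 20,000 per 10-cm dish in DMEM with 1,000 μg/ml G418. Cells got one inhibitor or a two-inhibitor combination, dosed as multiples of each inhibitor's EC50 from a genotype 1b luciferase replicon assay. Held at 37°C, 5% CO2, with medium plus compound refreshed twice weekly. After 2–3 weeks, surviving colonies were stained with neutral red and counted. Three independent experiments.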

Hepatitis C virus [5] = test: Antiviral activity against Hepatitis C virus subtype 2a JFH1 infected in HuH7.5 cells assessed as reduction in cellular viral RNA levels normalized to RPL13A RNA levels at 500 nM after 3 days by TaqMan RT-PCR; assay type: functional, organism-based; settings: Hepacivirus hominis
Hepatitis C virus [6] = test: Antiviral activity against Hepatitis C virus subtype 2a JFH1 infected in HuH7.5 cells assessed as viral RNA replication after initial decline at 4000 nM after 3 days by TaqMan RT-PCR; assay type: functional, organism-based; settings: Hepacivirus hominis

Structure (SMILES): COc1ccc2c(O[C@@H]3C[C@H]4C(=O)N[C@]5(C(=O)NS(=O)(=O)C6CC6)C[C@H]5/C=C\CCCCN(C)C(=O)[C@@H]4C3)cc(-c3nc(C(C)C)cs3)nc2c1C [SIMEPREVIR]
- inhibition (Hepatitis C virus [1]): Active
- Ki (Hepatitis C virus [2]): 0.5 nM
- IC50 [3]: 37 nM
- inhibition (Hepatitis C virus [4]): inactive
- inhibition (Hepatitis C virus [5]): Active
- inhibition (Hepatitis C virus [6]): inactive

From ChEMBL document CHEMBL1671684, “In vitro resistance profile of the hepatitis C virus NS3/4A protease inhibitor TMC435” (Antimicrob Agents Chemother, 2010)
